Only some compounds are listed: those with a hit (about 1.8% of all), similar ones and a draw of the others.
SUMO1-SIM PPI – modulators of human SUMO1-mediated protein-protein interactions; SUMO1 binding to a labelled peptide, TR-FRET, 1 h; P63165; AID 602429; 0.33% of 360,000 active; inhibition, % at 20 µM; in the data active = inhibition above about 37%
HKDC1 inh – HKDC1 (human) hexokinase inhibition | Q2TB90 | recombinant HKDC1, G6PDH/diaphorase resazurin coupled fluorescence | inhibition, % at 20 µM | 0.16% of 340,000 active | AID 493160;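 active = inhibition above about 35% when tested at 20 µM, limit read from the data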;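 note: plate controls were DMSO wells with enzyme for no effect and DMSO wells lacking enzyme for full effect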
Target sequence (Q2TB90 whole entry, looked up): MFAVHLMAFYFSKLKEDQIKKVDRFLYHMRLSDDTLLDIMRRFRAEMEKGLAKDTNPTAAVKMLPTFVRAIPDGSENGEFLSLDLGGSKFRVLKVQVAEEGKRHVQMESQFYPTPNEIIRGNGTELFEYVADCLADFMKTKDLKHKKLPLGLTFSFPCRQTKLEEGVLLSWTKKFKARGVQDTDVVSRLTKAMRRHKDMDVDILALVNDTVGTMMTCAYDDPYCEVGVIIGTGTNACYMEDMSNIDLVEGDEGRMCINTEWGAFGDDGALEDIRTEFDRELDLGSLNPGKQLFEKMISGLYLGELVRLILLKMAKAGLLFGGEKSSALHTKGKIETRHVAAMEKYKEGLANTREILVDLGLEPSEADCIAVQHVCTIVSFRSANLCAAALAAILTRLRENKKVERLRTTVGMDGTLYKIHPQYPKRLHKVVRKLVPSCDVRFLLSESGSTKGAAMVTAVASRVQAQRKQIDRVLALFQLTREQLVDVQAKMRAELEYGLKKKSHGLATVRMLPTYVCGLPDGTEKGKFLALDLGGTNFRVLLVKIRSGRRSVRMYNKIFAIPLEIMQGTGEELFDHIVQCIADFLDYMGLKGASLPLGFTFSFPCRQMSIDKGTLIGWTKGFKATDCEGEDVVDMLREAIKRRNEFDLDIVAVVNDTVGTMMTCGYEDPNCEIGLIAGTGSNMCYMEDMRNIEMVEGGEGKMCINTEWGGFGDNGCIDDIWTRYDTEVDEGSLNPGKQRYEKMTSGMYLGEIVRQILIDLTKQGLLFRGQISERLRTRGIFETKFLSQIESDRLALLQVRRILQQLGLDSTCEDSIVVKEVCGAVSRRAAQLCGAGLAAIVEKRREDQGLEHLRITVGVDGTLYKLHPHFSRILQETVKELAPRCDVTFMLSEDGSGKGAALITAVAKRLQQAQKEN
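Test system: recombinant HKDC1 (HK5) hexokinase enzyme, produced in-house; Amount: enzyme 5 µg/mL final; Buffer or medium: Tris pH 8.0 buffer with MgCl2, Tween-20, BSA, BME; Reagent: glucose and ATP substrates; Doses: 20 µM test compound, 1% DMSO; Incubation: 90 min reaction incubation at room temperature, dark; Detection: resorufin fluorescence at 613 nm.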
Scp1 inh – inhibitors of human Scp-1 phosphatase; Q9GZU7; Recombinant Scp1, phosphopeptide, malachite green phosphate absorbance; inhibition, % at 20 µM; 0.88% of 340,000 active; AID 493091;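 active = inhibition above about 50% at 20 µM, limit read from the data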;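 note: plate controls were DMSO wells with enzyme for no effect and wells lacking enzyme for full effect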
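Test system – truncated SCP-1 phosphatase (76-261aa) · Reagent – Phosphorylated 17-residue peptide substrate · Incubation – 45 min room-temperature reaction, 5 min colour, 30 min stabiliser · Detection – colorimetric phosphate reagent with accelerator and stabiliser, absorbance at 630 nm · Measure – % inhibition at 20 µM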
LMPTP block – blocks human LMPTP phosphatase. P24666. recombinant LMPTP-A, OMFP fluorogenic substrate, fluorescence intensity. inhibition, % at 20 µM. 0.22% of 360,000 active. AID 651560;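 active = compounds that cut the enzyme signal by at least half of the control window in the single-dose screen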;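 note: plate controls were DMSO wells with enzyme plus substrate for no effect and substrate without enzyme for full effect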
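Assay system: LMPTP-A, protein tyrosine phosphatase of low molecular weight / Medium: pH 6.0 Bis-Tris buffer with DTT and Triton X-100 / Schedule: 50 min enzyme reaction at room temperature, protected from light / Measured by: endpoint fluorescence intensity from OMFP dephosphorylation / Read-out basis: % inhibition relative to no-enzyme and uninhibited control wells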
DNMT1 block – inhibitors of human DNMT1; DNMT1 molecular beacon, Hinp1I cleavage, fluorescence; 0.83% of 360,000 active; inhibition (reported as % activation of signal), % at 10 µM; in the data active = inhibition above about 50%
STEP block – inhibitors of human striatal-enriched phosphatase STEP; P54829; 0.25% of 360,000 active; inhibition, % at 20 µM; AID 588621; recombinant STEP, OMFP fluorogenic substrate, fluorescence;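 active = inhibition at 20 µM, scaled per plate between control wells, above about 37%, limit read from the data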;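 note: 0% = DMSO with enzyme and substrate and 100% = substrate only without enzyme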
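material = STEP tyrosine phosphatase | reagent = fluorogenic phosphatase substrate OMFP at 25 µM final | doses = single compound dose of 20 µM, 1% DMSO final | schedule = 20 min reaction, room temperature, in the dark | measured by = fluorescence, 480/540 nm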
Scp1 confirm – confirmation of human Scp-1 phosphatase inhibitors | shares compounds with Scp1 inh | recombinant SCP-1 catalytic domain, phosphate release, malachite green absorbance | inhibition, % at 20 µM | 61% of 2,500 active;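 note: plate controls were DMSO with enzyme for no effect and buffer wells lacking enzyme for full effect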
Scp-1 MG ctr – colorimetric interference in Scp-1 counter-screen; shares compounds with Scp1 inh; Colorimetric interference counterscreen, malachite green absorbance 630 nm; apparent inhibition (interference), % at 20 µM; 2,500 tested, under 10 active;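 note: compounds added after enzyme reaction finished so only phosphate colour detection is probed; plate controls were DMSO wells with completed Scp-1 reaction for no effect and substrate wells lacking enzyme for full effect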
Scp1 DSF – Scp-1 (human) binding by thermal shift; shares compounds with Scp1 inh; 25% of 1,500 active; AID 540329; Recombinant SCP1, Sypro Orange thermal shift Tm; thermal shift relative to vanadate control, % at 40 µM;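 active = substances whose mean melting-temperature shift, as a percentage of the reference inhibitor's shift, reaches about 5.3%, limit read from the data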;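 note: 0% = Tm of DMSO wells and 100% = Tm with sodium orthovanadate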
Starred values were filed as active, the others as inactive; nt = no result given.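 Rule for the calls, unless noted: active = inhibition of at least 30% at 20 µM; inactive = the rest.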

SMILES	SUMO1-SIM PPI	HKDC1 inh	Scp1 inh	LMPTP block	DNMT1 block	STEP block	Scp1 confirm	Scp-1 MG ctr	Scp1 DSF
O=c1[nH]c(Nc2ccccc2)cc2ccccc12	28.6	12.8	-9.6	12.2	44.3	7.5	nt	nt	nt
Cc1ccc(/C=N/NC(=O)CCCOc2ccc(Cl)cc2Cl)cc1[N+](=O)[O-]	0.1	-5.9	58.5*	9.0	16.9	4.7	37.8*	-11.2	5.2
CCN(CC)C(=O)Cn1c(C)c(/C=C/c2cc[n+](C)cc2)c2ccccc21	-93.0	-0.2	63.1*	-0.1	10.3	-9.2	0.4	-11.2	nt
O=C(CN1C(=O)/C(=C2/SC(=S)N(CCS(=O)(=O)O)C2=O)c2ccccc21)Nc1cccc(C(F)(F)F)c1	14.1	36.2*	84.4*	5.2	21.0	5.3	84.6*	-15.0	885.4*
COc1ccc(OC)c(NC(=S)N2CCN(c3ccccn3)CC2)c1	-2.1	3.7	4.5	0.6	2.3	16.8	nt	nt	nt
O=C(CNC(=O)c1cc(S(=O)(=O)N2CCCCC2)ccc1N1CCOCC1)Nc1ccc(F)c(F)c1	-7.0	-6.2	-6.8	0.0	20.1	-1.7	nt	nt	nt
O=C(Cc1ccccc1)N/N=C/c1ccc(OC(=O)/C=C\c2ccco2)cc1	0.0	-2.8	-1.1	0.2	-0.9	-0.3	nt	nt	nt
O=C(COC(=O)c1cc(Br)ccc1O)NC12CC3CC(CC(C3)C1)C2	1.6	-14.3	61.0*	-0.4	-2.5	-2.5	-19.4	-16.9	nt
O=C(N=Nc1c(O)[nH]c2ccccc12)c1cccc(S(=O)(=O)N2CCCCC2)c1	-2.0	-3.8	13.0	9.0	5.7	-1.1	nt	nt	nt
O=C(Nc1cccc([N+](=O)[O-])c1)Nc1cccc([N+](=O)[O-])c1	-12.0	-8.4	69.3*	10.5	5.5	2.9	66.0*	-20.8	17.4*
CCCc1ccc(C(=O)NNc2cc(Cl)ccc2Cl)cc1	-0.4	1.4	-10.8	3.5	3.5	-1.6	nt	nt	nt
CN(C)c1ccc(CNC(=O)CCS(=O)(=O)c2ccc3c(c2)n(C)c(=O)c(=O)n3C)cc1	22.5	2.9	63.5*	-0.6	30.3	2.0	25.0	-12.0	nt
COc1ccc(OC)c(-c2nc3ccccc3nc2-c2ccccc2)c1	-10.6	-1.2	58.5*	2.2	-1.6	-1.0	-27.0	-22.2	nt
CC(=O)Nc1ccc(NC(=O)CSc2ccc(-c3ccco3)nn2)cc1	5.3	22.5	51.0*	3.0	-3.1	1.9	13.9	-23.0	nt
CN1C(=O)/C(=C2\SC(=S)N(CCCCCC(=O)O)C2=O)c2ccccc21	-0.6	12.9	103.5*	85.1*	3.4	98.5*	67.8*	-18.1	2.7
C[N+]1(CN2C(=O)C3C4C=CC(C4)C3C2=O)CCCCC1 (stereo not drawn)	-3.5	-3.7	102.7*	-2.8	2.6	-1.5	88.6*	-7.1	2.9
O=C(COc1ccc(F)cc1Cl)Nc1cccc(S(=O)(=O)N2CCCCCC2)c1	2.2	2.6	-5.2	5.2	-3.4	2.7	nt	nt	nt
Cc1cc(=O)n2ncnc2n1COCCO	3.0	-5.9	2.6	0.6	1.7	2.4	nt	nt	nt
CCC(NC(=O)Cn1cnc2c(=O)n(C)c(=O)n(C)c21)c1ccccc1 (stereo not drawn)	0.9	-8.9	0.4	-0.8	1.2	0.7	-7.8	-11.5	nt
COc1ccc(C(=O)NCc2nnc(SCC(=O)Nc3ccccc3F)o2)cc1	-1.1	-6.6	51.9*	-0.7	2.8	-1.0	-24.1	-19.4	nt
CCN(C(=O)COC(=O)Cn1c(=O)oc2ccccc21)c1c(N)n(Cc2ccccc2)c(=O)[nH]c1=O	8.2	-5.2	-5.7	-1.3	3.0	-5.4	nt	nt	nt
Cc1ccc2nc(SCC(=O)Nc3ccc(Br)cc3)nc(=O)n2c1	-1.8	1.9	60.0*	-0.1	-2.5	2.5	-24.0	-18.6	nt
O=C(O)Cn1cnc2c(=S)nc[nH]c21	2.8	-5.0	-2.7	0.1	0.8	-2.0	nt	nt	nt
O=C(NCc1ccccc1Cl)c1csc([C@@H]2O[C@H](CO)[C@H](O)[C@H](O)[C@H]2O)n1	-4.0	nt	nt	-0.3	4.8	0.0	nt	nt	nt
O=C(CSc1ncnc2sc3c(c12)CCC3)N1CCOCC1	12.6	2.9	53.5*	6.2	27.4	13.9	56.2*	-9.8	0.5
SMILES	SUMO1-SIM PPI	HKDC1 inh	Scp1 inh	LMPTP block	DNMT1 block	STEP block	Scp1 confirm	Scp-1 MG ctr	Scp1 DSF
COc1cc2c(C#CCO)c(-c3ccc(C#N)cc3)oc(=O)c2cc1OC	62.2*	10.5	66.9*	3.7	-27.7	25.2	32.6*	6.4	5.2
Cc1cccc(C2CC3(CC(C)(C)NC(=S)N3)Oc3cc(O)ccc32)c1 (stereo not drawn)	-2.1	5.9	9.2	-0.1	-0.8	-3.8	nt	nt	nt
Cc1ccc2nc(Cl)c(C3CC(c4cccs4)=NN3C(=O)CCCC(=O)O)cc2c1 (stereo not drawn)	-10.2	-0.5	96.1*	1.3	-0.5	25.4	85.0*	-11.2	-13.2
CCC1(c2ccccc2)NC(=O)N(CC(=O)N(C)CC(=O)Nc2c(C)cccc2C)C1=O (stereo not drawn)	-7.6	6.2	2.4	-0.7	0.1	0.4	-4.6	-3.0	nt
CCCCS(=O)(=O)N1CCCC(C(=O)Oc2ccccc2)C1 (stereo not drawn)	3.5	-4.4	-3.5	-2.0	-2.5	2.2	nt	nt	nt
COc1ccccc1NC(=O)CN1C(=O)COc2ccc(C)cc21	1.0	-0.5	-10.2	0.0	-6.1	2.2	nt	nt	nt
COC(=O)c1c(NC(=O)COC(=O)c2ccccc2O)sc2c1CCCCC2	4.2	-6.0	-5.0	-0.6	14.6	1.5	nt	nt	nt
Cc1ccc(C(=O)c2c[nH]c(C(=O)NCCCN3CCOCC3)c2)cc1	2.7	-10.2	-4.7	0.0	0.4	-1.3	nt	nt	nt
O=C(COC(=O)CNC(=O)c1cccc(OC(F)F)c1)NCc1ccc2c(c1)OCO2	-2.7	-5.7	-6.5	-0.9	-1.5	-3.2	nt	nt	nt
Cc1ccc(S(=O)(=O)N2C[C@H]3N(C(=O)OC(C)C)N(C(=O)OC(C)C)C[C@H](OC(=O)NCc4ccco4)[C@@]3(O)C2)cc1	4.8	nt	nt	-0.4	4.4	3.5	nt	nt	nt
CCN(CC)S(=O)(=O)c1ccc(N2CCOCC2)c(NC(=O)c2c3c(nc4ccccc24)CCC3)c1	-1.9	-8.1	67.9*	10.0	65.0*	0.2	47.6*	-12.9	4.8
O=S(=O)(Cc1ccccc1)N1CCN(c2ncccn2)CC1	3.4	-0.7	-9.3	1.2	2.6	-1.2	nt	nt	nt
